Jurkat NFkB inh: inhibitors of induced NF-kB luciferase reporter, primary screen, TCR NF-kB activation inhibitor project, cell-based, luminescence, uHTS; inhibition, % at 4 µM; 0.53% of 330,000 active; Jurkat, PMA/ionomycin-induced NF-kB luciferase reporter; in the data active = inhibition above about 50%
MPTP block: mitochondrial permeability transition pore inhibitors, primary screen, biochemical, isolated mouse mitochondria, absorbance | 1.4% of 360,000 active | Ca2+ swelling absorbance, 30 min | inhibition, % at 10 µM;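 active = inhibition of 50% or more, scaled per plate between neutral and stimulator controls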;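 also: 0% = DMSO wells given calcium and 100% = 1 mM EGTA wells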
aDG glyco up: activators of alpha-DG glycosylation, primary screen, uHTS, Pro5-aDG cells, AlphaScreen | alpha-DG glycosylation AlphaScreen (IIH6); 0% Pro5, 100% B10-LARGE cell signal | activation, % at 10 µM | 0.22% of 360,000 active | AID 624168, 2012;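 active = activation of at least 8% versus controls, or a plate z-score of at least 8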;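 also: Pro5 are CHO cells carrying HIG-tagged alpha-DG that lacks glycosylation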
697 NFkB inh: inhibitors of PMA/ionomycin-induced NF-kB reporter, 697 cells, primary screen, B-cell NF-kB inhibitor project, cell-based, luminescence, uHTS. 697 B-cell NF-kB luciferase reporter, 16 h. inhibition, % at 4 µM. 0.33% of 330,000 active. AID 435022, 2010; in the data active = inhibition above about 35%
NR2E3 ag-1: NR2E3 agonists in two-hybrid cells, primary screen, cell-based, luminescence, CHO-S, Gal4-NCOR/VP16-NR2E3 | inhibition of corepressor binding, % at 3.98 µM | AID 602229, 2012 | luciferase | 0.35% of 360,000 active;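 active = inhibition above the mean of all tested compounds plus 3 SD, cut at about 70% in these data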;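 also: 0% = DMSO with NR2E3 transfected cells and 100% = cells lacking NR2E3 construct; higher means lower luciferase signal from less NR2E3 corepressor binding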
Target sequence (Q9Y5X4 whole entry, looked up, the tested form may be a part): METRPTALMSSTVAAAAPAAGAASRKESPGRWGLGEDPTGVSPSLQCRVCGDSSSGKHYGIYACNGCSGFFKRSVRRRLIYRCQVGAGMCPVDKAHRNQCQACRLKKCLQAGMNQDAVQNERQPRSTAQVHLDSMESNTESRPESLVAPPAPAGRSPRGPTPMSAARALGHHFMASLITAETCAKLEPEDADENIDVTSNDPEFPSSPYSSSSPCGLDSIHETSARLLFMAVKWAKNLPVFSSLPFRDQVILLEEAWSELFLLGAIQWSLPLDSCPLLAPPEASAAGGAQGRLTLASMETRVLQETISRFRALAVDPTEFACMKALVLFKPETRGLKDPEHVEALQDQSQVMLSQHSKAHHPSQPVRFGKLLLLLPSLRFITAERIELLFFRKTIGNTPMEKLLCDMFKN
NR2E3 ag-2: inhibitors of NR2E3-RetCOR corepressor binding, primary screen, NR2E3 agonist project, biochemical, TR-FRET, GST-NR2E3, biotin-RetCOR; 1536-well; inhibition of corepressor binding, % at 4.78 µM; 0.12% of 320,000 active;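 active = percent inhibition above the cutoff of mean plus 3 SD of all tested compounds, set per screening campaign, cut at about 20% in these data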;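 also: 0% = DMSO wells and 100% = biotin wells as full block of FRET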
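Material – GST-tagged NR2E3 plus biotinylated RetCOR corepressor · Quantity – NR2E3 fusion 1.35 nM · Times – 5 h incubation at 4 °C · Medium – pH 7.5 Tris-based buffer · Technique – TR-FRET, Eu(K)-anti-GST donor, streptavidin-D2 acceptor, ex 340, em 617/671 nm · Benchmarks – high control biotin, low control 0.6% DMSO · Format – 1536-well plates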
Jurkat NFkB conf: PMA/ionomycin-induced NF-kB reporter inhibitors, Jurkat retest, confirmation, T-cell NF-kB inhibitor project, cell-based, luminescence, single concentration | AID 435020, 2010 | Jurkat NF-kB luciferase, 16 h | 27% of 2,700 active | inhibition, % at 4 µM | shares compounds with Jurkat NFkB inh;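 active = inhibition reaching about 45% at 4 µM in either replicate, limit read from the data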;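 also: plate controls were PMA/ionomycin stimulated DMSO wells for no effect and unstimulated DMSO wells for full effect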
697 NFkB conf: PMA/ionomycin-induced NF-kB reporter inhibitors, 697 retest, confirmation, B-cell NF-kB inhibitor project, cell-based, luminescence, single concentration | shares compounds with 697 NFkB inh | 697 B-cell NF-kB luciferase, 16 h | inhibition, % at 4 µM | 35% of 2,000 active; in the data active = inhibition mostly above about 28%, no sharp cut-off; inactive = mostly below about 22%
NR2E3 ag confirm: NR2E3 agonist confirmation in cells, cell-based, luminescence, CHO-S two-hybrid | shares compounds with NR2E3 ag-1 | CHO-S mammalian two-hybrid NR2E3-NCOR, luciferase luminescence | inhibition, % at 3.98 µM | 51% of 2,300 active;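 active = average inhibition above a cutoff equal to the mean inhibition of all tested compounds plus one SD, cut at about 70% in these data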;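 also: 0% = DMSO in NR2E3 cells and 100% = DMSO in cells lacking NR2E3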
VP16 counter: GAL4-VP16 reporter modulators, confirmation, counter-screen for NR2E3 agonist project, cell-based, luminescence, CHO-S, high throughput; CHO-S GAL4-VP16 luciferase reporter; inhibition, % at 3.98 µM; 29% of 2,300 active; AID 624379, 2012; shares compounds with NR2E3 ag-1;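 active = mean inhibition above a cutoff equal to the average over all tested compounds plus one standard deviation, cut at about 70% in these data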;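 also: luciferase from a UAS reporter driven by GAL4-VP16 transactivation; 0% = DMSO with VP16-transfected cells and 100% = DMSO with cells lacking VP16; higher means less reporter light so more repression of VP16 activity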
Rh123 counter: fluorescence retest of MPTP screen hits in isolated mitochondria, single concentration | shares compounds with MPTP block | membrane potential, Rhodamine 123 fluorescence | inhibition, % at 10 µM | 78% of 5,000 active; in the data active = inhibition above about 22%;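 also: 0% = DMSO vehicle and 100% = positive control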
aDG glyco conf: alpha-DG glycosylation enhancers, retest, confirmation, single concentration, Pro5-aDG cells; shares compounds with aDG glyco up; IIH6 AlphaLISA; scaled to LARGE-overexpressing B10 cells as 100%; activation, % at 10 µM (by protocol); 17% of 600 active;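 active = activation of at least 7% in one or more replicates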;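 also: cells exposed to compound for two days before detection; 0% = DMSO-treated Pro5 cells and 100% = DMSO-treated B10-LARGE cells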
Active calls of the source: *; i = inactive; · = not tested or not shown. Hits are enriched below; roughly 2.4% of the tested compounds scored in any of these assays.

SMILES	Jurkat NFkB inh	MPTP block	aDG glyco up	697 NFkB inh	NR2E3 ag-1	NR2E3 ag-2	Jurkat NFkB conf	NR2E3 ag confirm	VP16 counter	Rh123 counter	others
NC(=O)c1c(-c2ccc(Cl)cc2Cl)csc1NC(=O)Cc1ccccc1	·	103*	6	·	56	-3	·	64	62	90*
O=[N+]([O-])c1ccc(C2=NN(CCO)C(=Nc3ccc(OC(F)(F)F)cc3)SC2)cc1	75*	54*	0	0	27	1	11	·	·	53*
Cc1ccsc1/C=N/Nc1nc(=O)[nH]nc1C	-19	-1	1	-72	-36	5	·	·	·	·
CCC(=O)N1c2ccc(S(=O)(=O)N3CCN(c4ccc([N+](=O)[O-])cc4)CC3)cc2CC1C (stereo not given)	52*	5	8.8*	32	-40	-2	65*	·	·	·	aDG glyco conf=0
COc1cc(OC)c2c(-c3cccc(-c4ccc(N(C)C)cc4)c3)cc(=O)oc2c1	·	0	-1	-303	26	·	·	·	·	·	697 NFkB conf=-105
CN(C)CCCNS(=O)(=O)c1ccc(NC2CCCCCC2)c([N+](=O)[O-])c1	56*	85*	3.3*	-26	49	1	23	55	64	81*	aDG glyco conf=4.9*
COC(=O)c1cn(NC(=O)C2CCC(C)CC2)c(=O)c2ccccc12 (stereo not given)	3	2	0	-8	-19	-3	·	·	·	·
CC(C)NCC(O)Cn1c2c(c3ccccc31)CCc1c-2cnn1-c1ccccc1 (stereo not given)	59*	87*	-1	-165	-5	-3	-12	·	·	-17
COc1cc(SC)ccc1C(=O)Nc1nc2ccccc2[nH]1	99*	0	0	92*	110*	6	98*	95*	91*	·	697 NFkB conf=98*
O=c1[nH]cnc2c1nnn2C1OC(CO)C(O)C1O (stereo not given)	·	-2	0	·	49	·	·	-40	26	·
COc1ccc(CCNc2ncnc3sc(C)cc23)cc1OC	61*	101*	3	68*	88*	·	73*	99*	92*	96*	697 NFkB conf=83*
CCc1ccc(NC(=O)c2cnn(-c3ccccc3)c2C)cc1	-215	1	0	-293	-129	0	-145	·	·	·	697 NFkB conf=-298
Cc1cc(C(=O)CSc2ccc(F)cc2)cc(C)c1OC(=S)N(C)C	-21	1	0	-136	63	2	·	43	9	·
CC(Nc1ncnc2sccc12)c1ccccc1 (stereo not given)	61*	84*	2.2*	43*	106*	-2	62*	97*	86*	80*	697 NFkB conf=60*
CCN(CC)S(=O)(=O)c1cccc(NC(=O)CNc2cccc(S(=O)(=O)N3CCCC3)c2)c1	56*	90*	2	43*	85*	0	58*	80*	61	101*	697 NFkB conf=67*
CCOC(=O)CC1CCCCN1C(=O)c1cc(COc2cccc3cnccc23)on1 (stereo not given)	50*	102*	6.7*	-35	101*	-2	72*	91*	88*	112*
Cc1ccc(-c2cn(-c3ccccc3)c(=S)[nH]2)cc1C	-152	0	0	-286	-105	-4	-29	·	·	·	697 NFkB conf=-327
O=C(Nc1ccc(Br)cc1)NC1CCCCCCC1	-179	88*	1	-219	-138	-2	-81	·	·	96*
Nc1ccc(S(=O)(=O)NNC(=O)C(=O)NNc2ccccc2)cc1	10	-11	0	16	61	7	·	51	30	·
COc1ccc2oc(=O)c(C(=O)Nc3ccccc3O)cc2c1	-201	2	0	-279	-150	1	-108	·	·	·	697 NFkB conf=-296
CC(=NNC(=S)SCc1ccccc1)c1ccccn1	·	1	2	·	65	·	·	11	29	·
CCOC(=O)c1sc(NC(=O)Nc2ccccc2)cc1C	-171	94*	2	-233	-142	3	-139	·	·	70*
O=C(Nc1ccc(S(=O)(=O)N2CCCC2)cc1)c1ccc(CN2CCc3ccccc3C2)cc1	75*	49	3	-15	54	1	75*	67	66	·
CCc1ccc(S(=O)(=O)/N=C2\C=C(Nc3ccc(O)cc3)C(=O)c3ccccc32)cc1	54*	8	-1	-8	113*	-6	52*	100*	100*	·
O=C(CCCl)Nc1nc2c(s1)CCc1ccccc1-2	23	1	0	-266	6	1	·	·	·	·	697 NFkB conf=-15
COc1cccc(CN(C)C(=O)c2cc(COc3ccc4ncccc4c3)on2)c1	52*	97*	13*	19	79*	1	46	97*	88*	97*
O=C(CSc1nnc(Cn2nnc3ccccc32)o1)N(Cc1ccc(F)cc1)c1ccccc1	57*	85*	3	20	79*	-3	61*	88*	74*	94*
COCCn1c(C)cc(C(=O)CSc2nc3ccccc3c(=O)n2Cc2ccco2)c1C	-159	2	0	-276	-110	-2	5	·	·	·	697 NFkB conf=-103

Assay outcomes deposited in PubChem BioAssay by several laboratories.
